{"source": "PubChem BioAssay AID588825", "about": "(Broad Institute, 2011)", "note": "Activity calls are given as the source filed them.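 The calls were made as follows: active = signal drop whose fitted AC50 is at most twice the top valid dose for that sample; inconclusive = flat fit with a moderate drop, or a poor fit; inactive = the rest.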", "data": [{"system": "CHO ldlA7 parental cells, DiI-HDL uptake fluorescence, 3 h", "experiment": "DiI-HDL uptake in parental ldlA7 CHO cells, dose response, counter-screen for SR-BI HDL uptake inhibitor project, cell-based, fluorescence, dry powder (AID 588825)", "settings": "not given", "how_it_was_run": "(§1)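 System: parental CHO ldlA7 cells lacking LDL receptor, no mSR-BI overexpression; medium: HEPES-buffered Ham's F12 containing fatty-acid-free BSA; dosing: compounds delivered into wells by pin transfer; times: overnight cell attachment, then 3 h compound plus DiI-HDL exposure at 37 °C; signal: bottom-read fluorescence, 550 nm ex, 595 nm em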", "values": [{"smiles": "CCCCCCC1CCC/C1=N\\NC(N)=S", "note": "(configuration not stated)", "AC50": "> 70 µM (inactive)"}]}, {"system": "not listed separately", "experiment": "DiI-HDL uptake in parental ldlA7 CHO cells, dose response, counter-screen for SR-BI HDL uptake inhibitor project, cell-based, fluorescence, dry powder (AID 588825)", "settings": "CHO ldlA7 parental cells, DiI-HDL uptake fluorescence, 3 h; at 30 µM (top of the series)", "how_it_was_run": "as §1", "values": [{"smiles": "C[C@@H]1CN([C@@H](C)CO)C(=O)Cc2cc(NC(=O)Nc3ccc(C(F)(F)F)cc3)ccc2O[C@@H]1CN(C)S(=O)(=O)c1ccc(Cl)cc1", "activity change, negative = inhibition": "19.1% (inactive)"}]}, {"system": "not listed separately", "experiment": "DiI-HDL uptake in parental ldlA7 CHO cells, dose response, counter-screen for SR-BI HDL uptake inhibitor project, cell-based, fluorescence, dry powder (AID 588825)", "settings": "CHO ldlA7 parental cells, DiI-HDL uptake fluorescence, 3 h; at 35 µM (top of the series)", "how_it_was_run": "as §1", "values": [{"smiles": "COc1cc(OC)cc(C(=O)Nc2nc(-c3ccc4c(c3)CCN4C(=O)CN(C)C)cs2)c1", "activity change, negative = inhibition": "3.12% (inactive)"}, {"smiles": "COc1cc(OC)cc(C(=O)Nc2nc(-c3ccc4c(c3)CCN4C(=O)OC(C)(C)C)cs2)c1", "activity change, negative = inhibition": "1.78% (inactive)"}, {"smiles": "COc1c(NC(=O)C(=O)c2ccc(OCCN3CCOCC3)c3ccccc23)cc(C(C)(C)C)cc1NS(C)(=O)=O", "activity change, negative = inhibition": "8% (inactive)"}, {"smiles": "Cc1ccc2oc(-c3cccc(NC(=O)c4cc(-n5cnnc5)ccc4Cl)c3)nc2c1", "activity change, negative = inhibition": "-1.07% (inactive)"}, {"smiles": "COCC(=O)N1CCc2cc(-c3csc(NC(=O)c4cc(OC)cc(OC)c4)n3)ccc21", "activity change, negative = inhibition": "1.62% (inactive)"}, {"smiles": "C[C@@H]1CN([C@H](C)CO)C(=O)c2cc(NC(=O)Cc3cn(C)c4ccccc34)ccc2O[C@H]1CN(C)S(=O)(=O)c1ccc(Cl)cc1", "activity change, negative = inhibition": "5.56% (inactive)"}, {"smiles": "CC(=O)N1CCc2cc(-c3nc(NC(=O)c4cccc(OC(F)(F)F)c4)sc3C)ccc21", "activity change, negative = inhibition": "0.208% (inactive)"}, {"smiles": "CCC(=O)N1CCc2cc(-c3csc(NC(=O)c4ccc(F)c(OC)c4)n3)ccc21", "activity change, negative = inhibition": "7.73% (inactive)"}, {"smiles": "C[C@H](C(=O)NC1CCCC1)N(C(=O)Cn1nnc(-c2ccc3c(c2)OCO3)n1)C1CCCCC1", "activity change, negative = inhibition": "0.283% (inactive)"}, {"smiles": "CCC(=O)N1CCc2cc(-c3csc(NC(=O)c4cccc(OC)c4)n3)ccc21", "activity change, negative = inhibition": "14.2% (inactive)"}, {"smiles": "CC(C)(Sc1cc(C(C)(C)C)c(O)c(C(C)(C)C)c1)Sc1cc(C(C)(C)C)c(O)c(C(C)(C)C)c1", "activity change, negative = inhibition": "-1.71% (inactive)"}, {"smiles": "COc1ccc(-c2cc(CC(=O)N(C3CCCCC3)C(C)C(=O)NC3CCCC3)no2)cc1OC", "note": "(configuration not stated)", "activity change, negative = inhibition": "3.44% (inactive)"}, {"smiles": "CC1CCC/C=C/C2CC(O)CC2C(O)/C=C\\C(=O)O1", "note": "(configuration not stated)", "activity change, negative = inhibition": "-6.83% (inactive)"}, {"smiles": "CCC(=O)N1CC(C)(C)c2cc(-c3csc(NC(=O)c4cc(OC)cc(OC)c4)n3)ccc21", "activity change, negative = inhibition": "-2.41% (inactive)"}, {"smiles": "CCNC(=O)N1CCc2cc(-c3csc(NC(=O)c4cc(OC)cc(OC)c4)n3)ccc21", "activity change, negative = inhibition": "-0.713% (inactive)"}]}]}
